Screening data: PubChem, Johns Hopkins Ion Channel Center
KCNK3 block – human KCNK3 channel inhibitors, primary screen, CHO cells, FluxOR thallium flux, B-score; Potassium channel subfamily K member 3 (Homo sapiens), O14649; hit rate 0.84% among 340,000; B-score at 10 µM; FluxOR fluorescence; hits give low values;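 active means B-score under library mean minus 4 SD, starting fluorescence ratio at most library mean plus 5 SD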;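 further: more negative B-score means stronger inhibition of thallium flux through KCNK3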
KCNQ1 act – potentiators or activators of KCNQ1 channel, primary screen, cell-based, thallium flux, high-throughput; B-score at 10 µM; AID 2648, 2010; Potassium voltage-gated channel subfamily KQT member 1 (Homo sapiens), P51787; CHO-K1 KCNQ1, thallium flux FluxOR fluorescence; hits give high values; hit rate 0.35% among 310,000;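 active means fluorescence ratio B-score, a plate-corrected score, at least three library SD, with initial intensity B-score within 5 SD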
Target sequence (P51787 whole entry, looked up): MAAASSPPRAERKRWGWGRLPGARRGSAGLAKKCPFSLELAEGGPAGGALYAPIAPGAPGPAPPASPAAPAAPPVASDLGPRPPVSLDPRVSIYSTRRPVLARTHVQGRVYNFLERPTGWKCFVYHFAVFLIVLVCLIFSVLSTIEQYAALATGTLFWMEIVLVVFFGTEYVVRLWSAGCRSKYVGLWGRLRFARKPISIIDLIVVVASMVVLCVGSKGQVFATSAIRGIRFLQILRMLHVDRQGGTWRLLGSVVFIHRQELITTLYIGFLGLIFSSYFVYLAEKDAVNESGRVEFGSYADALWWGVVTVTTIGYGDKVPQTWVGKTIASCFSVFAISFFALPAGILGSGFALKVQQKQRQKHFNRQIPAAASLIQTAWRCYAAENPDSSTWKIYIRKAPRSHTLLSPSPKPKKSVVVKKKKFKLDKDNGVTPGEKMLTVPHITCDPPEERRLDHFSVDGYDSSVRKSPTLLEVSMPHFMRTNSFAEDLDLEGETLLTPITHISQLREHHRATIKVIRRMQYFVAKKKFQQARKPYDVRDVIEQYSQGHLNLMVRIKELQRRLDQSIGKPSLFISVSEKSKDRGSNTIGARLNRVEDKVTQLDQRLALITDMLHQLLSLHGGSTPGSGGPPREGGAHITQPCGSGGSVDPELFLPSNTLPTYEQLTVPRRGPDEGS
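Doses: Single concentration per compound, DMSO matched to controls | Test system: KCNQ1-transfected CHO-K1 cells | Timing: 90 min dye loading and 20 min compound exposure, both at room temperature | Measured by: Kinetic FluxOR thallium fluorescence, 10-s 1-Hz baseline, 110-s post-stimulus read | Medium: Assay buffer with matched DMSO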
KCNK9 inh – KCNK9 potassium channel inhibitors, primary screen, HEK293 cells, thallium flux; Potassium channel subfamily K member 9 (Homo sapiens), Q9NPC2; FluxOR thallium flux fluorescence; hits give low values; B-score at 10 µM; hit rate 1.2% among 310,000;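 active means ratio B-score over 3 SD below the library mean, with starting fluorescence within 5 SD of its mean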;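 further: negative B-score means less thallium flux so channel inhibition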
hERG protect – hERG rescue from dofetilide block, primary screen, cell-based, CHO-hERG, FluxOR thallium flux, dofetilide IC70; Voltage-gated inwardly rectifying potassium channel KCNH2 (Homo sapiens), Q12809; dofetilide IC70 present; activation (rescue from dofetilide block), less the hit threshold, % at 10 µM; hit rate 0.51% among 310,000; AID 1511, 2009;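 active means activation above the mean of controls blocked by dofetilide plus 5 SD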;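 further: thallium influx through hERG after potassium depolarization seen as dye fluorescence rise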
KCNQ1 block – inhibitors of human KCNQ1 channel, primary screen, cell-based, thallium flux, high-throughput; Potassium voltage-gated channel subfamily KQT member 1 (Homo sapiens), P51787; CHO-K1 KCNQ1, FluxOR thallium flux fluorescence; hits give high values; B-score at 10 µM; hit rate 1.3% among 310,000;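 active means compounds whose thallium flux B-score, printed positive for inhibition, exceeds three library SD while starting fluorescence stays within three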;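 further: channel opened by potassium depolarization with thallium stimulus after 20 min compound exposure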
KCNK9 block conf – KCNK9 potassium channel inhibitors, confirmation, HEK293 cells, thallium flux, duplicate; hit rate 43% among 4,900; shares compounds with KCNK9 inh; FluxOR thallium flux fluorescence; AID 492992, 2010; inhibition, % at 10 µM;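 active means thallium signal inhibited by more than 5 SD of the compound-free buffer control wells, on both duplicate plates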
Kir2-1 spec – mouse Kir2.1 channel inhibition, confirmation, selectivity assay for KCNK9 modulator project, cell-based, HEK293, thallium flux; shares compounds with KCNK9 inh; Kir2.1 cells, FluxOR thallium flux fluorescence; inhibition, % at 10 µM; hit rate 4% among 4,900;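 active means thallium signal drop more than 5 SD beyond the mean of the no-compound control wells, seen in both duplicate plates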;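 further: signal is fluorescence rise after thallium addition divided by baseline fluorescence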
KCNK9 uninduced – thallium flux in non-induced HEK293 cells, confirmation, counter-screen for KCNK9 inhibitor project, cell-based, second counter screen, non-induced KCNK9-HEK293; AID 492997, 2010; shares compounds with KCNK9 inh; hit rate 40% among 4,900; FluxOR thallium flux; inhibition, % at 10 µM;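 active means thallium signal drop beyond 5 SD of the untreated control mean, on both duplicate plates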
KCNK3 confirm – retest of human KCNK3 channel inhibitors, confirmation, CHO cells, FluxOR thallium flux, triplicate; FluxOR fluorescence; 0% buffer, 100% carvedilol maximal block; ratio percent of control, % at 10 µM; AID 651638, 2012; shares compounds with KCNK3 block; hit rate 99% among 2,400;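 active means ratio percent of control, averaged over triplicates, above buffer control mean plus 5 SD, cut at about 64% in these data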;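 further: ratio is the fluorescence rise from min to max over baseline after thallium stimulus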
KCNK3 uninduced – thallium flux inhibition in non-induced cells, primary screen, counter-screen for KCNK3 inhibitor project, cell-based, non-induced KCNK3 line, FluxOR thallium, triplicate; shares compounds with KCNK3 block; non-induced KCNK3 parental cells; hits give low values; thallium flux ratio (lower = more inhibition) at 10 µM; hit rate 40% among 2,400; AID 651747, 2012;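 active means thallium flux ratio, averaged over three wells, more than 5 SD below the buffer control mean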;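 further: host cells are CHO cells without KCNK3 induction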
A number is an active result; n = inactive; x = no result shown. The list is not random: actives were taken first. Their share in the collection is about 3.1%.

SMILES | KCNK3 block | KCNQ1 act | KCNK9 inh | hERG protect | KCNQ1 block | KCNK9 block conf | Kir2-1 spec | KCNK9 uninduced | KCNK3 confirm | KCNK3 uninduced
COCCn1c(SCc2nc3ccccc3c(=O)[nH]2)nc2ccccc2c1=O | n | n | n | n | n | x | x | x | x | x
Cc1cc(C(=O)CSc2nc3ccc(Cl)cc3[nH]2)c(C)n1Cc1ccco1 | -9.7 | n | n | n | n | n | n | n | 93.7 | n
CC1CCN(CC(=O)n2c3c(c4ccccc42)CCCC3)CC1 | n | n | n | n | n | n | n | n | x | x
CCC(Oc1ccccc1)C(=O)Nc1ccccc1N1CCCC1 (centres undefined) | -13 | n | -11 | n | n | 59% | 45% | 74% | 111 | n
OCC1(Cc2cccc(Cl)c2)CCCN(Cc2sc(N3CCCC3)nc2Cl)C1 (centres undefined) | n | n | n | n | n | n | n | n | x | x
COc1ccc(-c2ccc(SCC(=O)c3ccc(F)cc3)nn2)cc1OC | -9.8 | n | -15 | n | n | 64% | n | n | 118 | n
COC(=O)CSc1nc(N2CCCCC2)c2c(c1C#N)CCCC2 | -11 | n | -10 | n | n | 38% | n | 35% | 104 | n
COc1cc(OC)cc(C(=O)NNS(=O)(=O)c2ccc(F)cc2)c1 | n | n | n | n | n | x | x | x | x | x
CCOC(=O)C(C)Sc1nc(-c2ccco2)cc(C(F)(F)F)c1C#N (centres undefined) | -12 | n | -16 | n | n | 70% | n | 44% | 98 | 0.13
CCN(C(=O)CSc1cc(C)c2ccccc2n1)c1c(N)n(Cc2ccccc2)c(=O)[nH]c1=O | n | n | n | n | n | x | x | x | x | x
CSc1nc(Oc2ccc3ccccc3c2)c2sccc2n1 | -9 | n | -10 | n | n | 41% | n | 32% | 98 | n
Cc1sc2nc(C3CC3)nc(N3CCN(C(=O)c4ccccc4F)CC3)c2c1C | -11.7 | n | -13.1 | n | n | n | n | 28.5% | 114.3 | 0.138
Cc1nc(N2CCC(C)CC2)c2c(C)c(C(=O)Nc3cccc(C(F)(F)F)c3)sc2n1 | -9.4 | n | n | n | 13 | n | n | 30% | 126 | 0.13
COc1ccc(-c2cccc(NC(=O)c3cccs3)c2)nn1 | -10 | n | -9.1 | n | n | 35% | n | n | 96 | n
Cc1ccccc1Nc1nc(Nc2ccccc2C)nc(SC2=NCCS2)n1 | -12.9 | n | -9.89 | n | n | 37.0% | n | 26.5% | 124.0 | 0.117
Clc1ccc(CSc2snnc2-c2ccccc2)cc1 | -12.1 | n | -8.57 | n | n | 30.5% | n | 45.0% | 96.3 | n
CCCCNC(=O)/C(C#N)=C/c1ccc(F)cc1F | n | n | n | n | n | x | x | x | x | x
Cc1cc(NC(=O)c2cccc(COc3ccc(Br)cc3)c2)no1 | -8.9 | n | -11 | n | n | n | n | n | 65 | n
O=C(Nc1nc(-c2ccc(Cl)s2)cs1)c1cccs1 | -8.9 | n | -9.2 | n | n | n | n | 32% | 97 | n
CCOc1cccc2sc(N(CCN(C)C)C(=O)c3ccc4ccccc4c3)nc12 | -9.6 | n | -9.4 | n | n | 36% | n | n | 118 | n
COc1cccc(C(=O)NC(C)c2ccc(-c3ccccc3)cc2)c1OC (centres undefined) | n | n | n | n | n | n | n | n | x | x
NC(=O)c1sc(-c2ccsc2)cc1NS(=O)(=O)c1ccc(C(F)(F)F)cc1 | n | n | n | n | n | n | n | n | x | x
COC(=O)c1sc(-c2ccc(C(C)(C)C)cc2)cc1NC(=O)c1ccccc1C(=O)O | n | n | n | n | n | n | n | n | x | x
Cc1ccc(S(=O)(=O)N2CCOC2CNC(=O)C(=O)NCCN2CCOCC2)cc1 (centres undefined) | n | n | n | n | n | x | x | x | x | x
C#CCN(Cc1ccco1)C(=O)c1cc(COc2ccc(F)cc2Cl)on1 | -11 | n | -9.3 | n | n | n | n | 34% | 115 | 0.15
SMILES | KCNK3 block | KCNQ1 act | KCNK9 inh | hERG protect | KCNQ1 block | KCNK9 block conf | Kir2-1 spec | KCNK9 uninduced | KCNK3 confirm | KCNK3 uninduced
O=C(CSc1nc2ccccc2c(=O)n1-c1ccccc1)N1CCCc2ccccc21 | n | n | n | n | n | n | n | n | x | x
O=C(c1ccco1)N1CCN(c2nc(C3CC3)nc3sc4c(c23)CCCC4)CC1 | -8.7 | n | -18.8 | n | n | 66.0% | n | 27.5% | 116.7 | 0.134
O=C(Nc1cccc(NC(=O)c2ccco2)c1)c1cccc(Br)c1 | -13.3 | n | -10.5 | n | n | 59.0% | n | n | 100.0 | n
CN(C)N=Nc1ccc(-c2cn(Cc3ccccc3)cn2)cc1 | n | n | n | n | n | x | x | x | x | x
CCOC(=O)c1c(CSC(=N)N)n(-c2ccc(C)cc2)c2cc(Br)c(OC(C)=O)cc12 | -11.8 | n | -8.7 | n | 6 | n | n | n | 129.3 | 0.153
Cc1ccc(O)c(C(=O)c2cnc3c(c2)COc2ccccc2-3)c1 | n | n | -15 | n | n | 41% | n | 28% | 96 | n
O=S(=O)(c1ccccc1)N1CCN(Cc2ccc(Cl)cc2)CC1 | n | n | n | n | n | n | n | n | x | x
Cc1cc(NC(=O)CSc2cc(Cl)ccc2Cl)n(-c2ccccc2)n1 | -9.6 | n | -10 | n | n | 48% | n | n | 127 | 0.14
Cc1ccc(C)c(OCC(=O)N2CCc3ccccc3C2)c1 | n | n | n | n | n | n | n | n | x | x
CCOC(=O)Nc1ccc2c(c1)N(C(=O)CN)c1ccccc1CC2 | n | n | n | n | n | x | x | x | x | x
CNCC(=O)N(CC(C)C)c1c(N)n(CC(C)C)c(=O)[nH]c1=O | n | n | n | n | n | x | x | x | x | x
O=C(Nc1ccccc1)c1cc([N+](=O)[O-])ccc1Cl | n | n | n | n | n | x | x | x | x | x
